MBD2 DNA inh = MBD2-methylated oligo binding inhibition. inhibition, % at 4.4 µM. TR-FRET, MBD2 binding to methylated oligonucleotide. AID 686964. actives 0.31% (n = 370,000). Q9UBB5; in the data active = inhibition above about 13%
Target sequence (Q9UBB5 whole entry, looked up): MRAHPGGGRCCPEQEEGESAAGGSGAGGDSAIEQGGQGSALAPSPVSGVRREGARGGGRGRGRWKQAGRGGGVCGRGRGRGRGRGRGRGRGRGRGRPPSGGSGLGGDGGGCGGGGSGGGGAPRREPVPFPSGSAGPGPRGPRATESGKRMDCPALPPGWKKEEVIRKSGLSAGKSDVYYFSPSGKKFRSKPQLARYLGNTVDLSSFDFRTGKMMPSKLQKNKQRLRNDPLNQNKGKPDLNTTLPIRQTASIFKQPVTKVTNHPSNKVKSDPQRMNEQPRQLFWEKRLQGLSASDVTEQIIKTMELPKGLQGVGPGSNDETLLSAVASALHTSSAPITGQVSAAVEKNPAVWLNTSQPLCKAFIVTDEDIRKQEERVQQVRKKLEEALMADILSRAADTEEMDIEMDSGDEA
Tn6 DDE FP = inhibitors of Tn6 peptide binding to human fibrin DD(E); P02675; Fibrin DD(E) TRITC-Tn6 fluorescence polarization displacement; inhibition, % at 8.3 µM; actives 0.21% (n = 370,000);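 active = inhibition above a per-campaign cutoff: mean of compounds within control limits plus 3 SD, cut at about 15% in these data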;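 also: 0% = median of all compound wells on the plate and 100% = blocking peptide control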
Tn7 DDE FP = inhibitors of Tn7 peptide binding to human fibrin DD(E) | P02675 | FP displacement of FITC-Tn7 peptide from fibrin DD(E); 0% = median of compound wells per plate | inhibition, % at 8.3 µM | actives 0.13% (n = 370,000) | AID 720508;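 active = inhibition above the mean of compounds falling within the control limits plus 3 SD of them, cut at about 14% in these data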;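 also: 0% = plate median of compound wells and 100% = 10 µM Aha-Tn7 peptide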
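Test system – human fibrin DD(E) · Times – 10 min preincubation, 3 h with tracer, room temperature · Detection – fluorescence polarization of the labelled Tn7 tracer · Measure – percent inhibition normalized to high-control wells · Benchmarks – high control wells with 10 µM unlabelled Aha-Tn7 peptide (full inhibition) · Repeats – singlicate testing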
UHRF1 binding = blocks human UHRF1 binding to methylated DNA; UHRF1 binding to methylated oligo, TR-FRET; actives 0.75% (n = 370,000); inhibition, % at 4.4 µM; Q96T88; in the data active = inhibition above about 21%;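 also: UHRF1 SRA domain binding a hemimethylated CpG hairpin DNA probe; 0% = median of test compound wells and 100% = reference inhibitor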
LEDGF integ inh = blocks HIV-1 LEDGF/p75-dependent DNA integration | actives 0.64% (n = 370,000) | AID 743269 | TR-FRET IN-LEDGF/p75 DNA integration, Eu/Cy5 | inhibition, % at 3.7 µM;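 active = inhibition above the screen-wide mean plus 3 SD, cut at about 13% in these data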;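 also: signal is the Cy5 over europium emission ratio at 671 and 618 nm; 0% = plate median of compound wells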
TDP2 absorb = blocks human TDP2 phosphodiesterase activity; O95551; actives 0.34% (n = 370,000); recombinant TDP2, T5PNP hydrolysis, p-nitrophenol absorbance 415 nm; inhibition, % at 12.8 µM; AID 720702;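 active = inhibition above the mean of all tested compounds plus 3 SD, set per campaign, cut at about 25% in these data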;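 also: 0% = DMSO with enzyme and 100% = buffer with substrate but no TDP2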
Target sequence (O95551 whole entry, looked up): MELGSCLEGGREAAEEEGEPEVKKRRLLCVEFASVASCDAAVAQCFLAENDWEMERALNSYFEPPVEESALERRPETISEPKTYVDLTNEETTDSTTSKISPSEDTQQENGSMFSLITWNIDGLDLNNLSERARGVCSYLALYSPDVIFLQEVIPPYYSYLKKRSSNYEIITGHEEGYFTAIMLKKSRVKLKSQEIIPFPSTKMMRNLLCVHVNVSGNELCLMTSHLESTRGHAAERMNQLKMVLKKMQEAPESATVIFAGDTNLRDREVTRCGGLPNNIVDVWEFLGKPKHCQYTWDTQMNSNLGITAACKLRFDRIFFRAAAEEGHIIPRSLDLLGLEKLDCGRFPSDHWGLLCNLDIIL
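Incubation: 2 h at 37 °C; Test system: recombinant human TDP2; Quantity: enzyme 120 nM; Read-out basis: percent inhibition; Medium: 50 mM Tris-HCl pH 7.5 with Mg2+, KCl, DTT, BSA; Repeats: single replicate; Compound: 12.8 µM single point, 1% DMSO; Signal: epi absorbance; Reagent: 5 mM T5PNP chromogenic substrate; Benchmarks: no-enzyme high, DMSO-plus-enzyme low.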
Tn7 DDE conf = confirmation of inhibitors of Tn7 binding to human fibrin DD(E); shares compounds with Tn7 DDE FP; FP displacement of TRITC-Tn7 peptide from DD(E); 0% set at plate's compound-well median; inhibition, % at 8.3 µM; actives 5% (n = 460);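 active = inhibition above the campaign cutoff, the mean of compounds within control limits plus 3 SD, cut at about 14% in these data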;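 also: 100% = median FP of high control wells holding Aha-Tn7 inhibitor peptide; displacers lower polarization since freed probe rises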
DDE Tn7 FP ctr = DD(E)-Tn7 binding inhibition, counter-screen. AID 720633. inhibition, % at 8.3 µM. shares compounds with Tn7 DDE FP. fibrin DD(E), TRITC-Tn7 probe displacement, fluorescence polarization. actives 3% (n = 460);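 active = inhibition above the cutoff, the mean of compounds lying between the control bounds plus 3 SD of those compounds, cut at about 17% in these data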;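 also: 0% = median of compound sample wells and 100% = excess unlabeled Aha-Tn7 peptide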
* marks the source's active call; other numbers are inactive results; x = not tested or not shown. Only some compounds are listed: those with a hit (about 1.9% of all), similar ones and a draw of the others.

SMILES	MBD2 DNA inh	Tn6 DDE FP	Tn7 DDE FP	UHRF1 binding	LEDGF integ inh	TDP2 absorb	Tn7 DDE conf	DDE Tn7 FP ctr
CC1(C)Cc2c(cnn2-c2ccccc2)C(NC(=O)CCCN2CCCCC2=O)C1 (centres undefined)	-5.6	-0.6	15.7*	-1.1	-4.2	-1.6	1.2	0.1
CC1CCCCN1C(=O)COC(=O)Cc1c[nH]c2ccccc12 (centres undefined)	-3.1	3.9	14.8*	-1.6	2.3	-7.2	2.0	-0.4
CC(C)(CNc1ccc([N+](=O)[O-])cc1C#N)N1CCOCC1	3.3	2.2	15.1*	0.5	0.5	8.3	5.0	1.6
CC1CCC(C(=O)NNC(=O)c2cc(-c3ccco3)[nH]n2)CC1 (centres undefined)	-1.0	3.5	3.2	0.5	-6.8	1.9	x	x
COc1ccc(C#Cc2cnc3c(c2)C(=O)N([C@H](C)CO)C[C@H](C)[C@@H](CN(C)C(=O)Nc2cccc(OC)c2)O3)cc1	5.2	4.5	6.3	18.7	-6.2	5.1	x	x
COC(=O)[C@]12C[C@H](CC(=O)NCC34CC5CC(CC(C5)C3)C4)C(=O)N(CCC3=CCCCC3)C1=C[C@H](COCc1ccccc1)O[C@@H]2C	-1.8	-2.8	-2.0	2.0	2.1	-5.2	x	x
CCC(C)NC(=O)CSc1nnc(-c2cc(OC)c(OC)c(OC)c2)o1 (centres undefined)	-3.1	2.9	-0.2	-1.6	6.8	-4.5	x	x
CC(C)(C)OC(=O)C(Oc1ccccc1[N+](=O)[O-])C(=O)OC(C)(C)C	3.3	10.7	19.0*	1.3	-7.6	-2.9	0.9	10.9
Cc1cc(Br)c2nc(-c3ccc(Cl)cc3)c(Cc3cccc(Cl)c3)n2c1	6.4	1.6	4.1	15.1	-3.1	-5.3	x	x
O=C(NC(=O)c1ccc(C(F)(F)F)cc1)Nc1ccc(-c2cnco2)cc1	2.7	-0.1	14.2*	1.2	-2.8	4.5	-1.8	-2.6
Cc1nnc2nc(N)[nH]n2c1=O	0.3	-2.6	4.5	-0.7	-3.8	5.2	x	x
CCSC1=NSC2=NC(=O)/C(=C\c3coc4ccccc4c3=O)C(=N)N12	0.1	-1.2	-4.8	-6.3	0.0	-6.6	x	x
COCCNC(=S)N(C)[C@H]1C[C@H]2c3[nH]c4cccc(-c5ccccc5)c4c3CCN2C(=O)[C@H]1[C@H](C)O	2.6	6.2	1.4	-0.7	-0.3	-8.9	x	x
O=C(CSc1nc2ccccc2s1)NC(=O)NCc1ccco1	-0.9	0.3	1.2	4.1	1.7	-2.6	x	x
Cc1cc2c(c(=O)o1)[C@@]1(C(=O)N(c3ccccc3)c3ccccc31)C1=C(CCCC1=O)O2	-4.9	4.2	-4.2	-1.0	-0.2	0.6	x	x
CCOC(=O)[C@]12CCCCC/C=C\1N(Cc1ccc(OC)cc1)C(=O)[C@H]2CC(=O)NCCc1ccccc1OC	-1.0	-7.7	1.4	-0.2	-0.2	8.8	x	x
Cc1cccc(NC(=O)c2ccc(C(=O)c3ccccc3)cc2)n1	-0.1	-3.5	19.6*	2.1	-0.6	-4.2	5.1	-0.6
COCCNC(=O)COC(=O)c1ccc(S(=O)(=O)N2CCOCC2)cc1	-3.3	0.1	16.2*	-2.9	-0.3	-0.3	2.3	3.0
CCOC(=O)N1CCN(Cc2nc(-c3ccc(Cl)cc3)no2)CC1	3.9	-0.9	15.2*	0.2	-1.9	7.2	6.3	-9.9
CCC1(C)NC(=O)N(CC(=O)N2N=C(c3ccccc3)CC2c2ccc(OC)cc2)C1=O (centres undefined)	-3.8	3.0	16.5*	-0.6	-0.1	-6.7	-4.5	-8.8
C=CCN=C1NC(CCc2ccccc2)C(C(=O)OC)=C(C)N1Cc1ccccc1C(F)(F)F (centres undefined)	-0.2	-7.5	-7.4	-0.4	6.0	4.0	x	x
Cc1ccc(NC(=O)C2CC(O)CN2C(=O)OCc2ccccc2)cc1C (centres undefined)	-2.5	5.3	14.7*	-0.5	2.5	-5.1	7.4	2.9
CCCCS(=O)(=O)N1CCCc2nc(C)c(C)cc21	1.0	0.3	-0.6	-2.0	-1.8	1.2	x	x
Cc1cc(C)c(C2=NOC3c4ccccc4OCC23)c(C)c1 (centres undefined)	0.0	7.4	-2.7	0.6	2.1	2.4	x	x
O=C(CCCOc1ccc(Cl)cc1)N1CCCCCC1	3.7	2.9	13.8*	-0.3	2.8	5.8	8.3	3.7
SMILES	MBD2 DNA inh	Tn6 DDE FP	Tn7 DDE FP	UHRF1 binding	LEDGF integ inh	TDP2 absorb	Tn7 DDE conf	DDE Tn7 FP ctr
NS(=O)(=O)c1ccc(CNC(=O)Cc2ccccc2[N+](=O)[O-])cc1	-0.1	2.1	15.3*	-0.1	-3.4	3.5	0.0	2.5
CCCCNc1ccc2c3c(cccc13)C(=O)N(CCCC)C2=O	-5.0	13.8	47.4*	-18.6	-0.2	-11.5	7.1	19.0*
Cc1ccc(N=Cc2ccccc2O)cc1Cl	-2.1	6.4	14.6*	-3.3	-1.9	2.9	4.2	3.2
CC(=O)c1nc(N2C(=O)CC(Cc3cccc(C)c3)C2=O)sc1C (centres undefined)	9.8	-6.0	16.1*	4.4	-1.6	-2.0	1.7	2.1
CCN(Cc1ccccc1)C(=O)C1CCCN(c2ncccn2)C1 (centres undefined)	-0.1	6.7	1.1	-0.3	2.4	2.1	x	x
Cc1ccc(NC(=O)CN2C(=O)N/C(=C/c3ccccc3OCc3cccc(C(=O)O)c3)C2=O)cc1	-5.5	3.3	-5.5	-0.3	9.7	-9.2	x	x
Cc1ccc(Oc2nc(CN3CCOCC3)nc3sc4c(c23)CCC(C)C4)cc1C (centres undefined)	0.0	6.5	-0.4	-5.5	3.1	3.5	x	x
O=c1ccn2c(n1)OC1CC2OC1COC(c1ccccc1)(c1ccccc1)c1ccccc1 (centres undefined)	-6.8	-8.8	1.4	-1.3	5.5	-8.7	x	x
O=C(c1ccccc1)N1CCSc2sccc2C1=O	-2.0	9.5	15.2*	-3.4	-4.6	9.2	5.3	-4.8
C[C@H]1NS(=O)(=O)c2cccc(Cl)c2O[C@@H]1c1ccccc1	1.2	3.6	7.6	0.9	-3.6	4.2	x	x
CCCN1C(=O)c2cccc3c(N4CCCCC4)ccc(c23)C1=O	3.2	3.9	16.3*	-16.1	2.7	-5.9	5.2	3.0
Cc1ccc(NC(=O)Cn2ccc([N+](=O)[O-])n2)cc1C	-0.1	1.7	-3.6	0.1	-1.0	4.6	x	x

Screens as filed in PubChem.
